Laboratory results published in ChEMBL document CHEMBL6078712, “Triterpenoid phthalimides as selective anti-cancer agents targeting mitochondrial apoptosis” (Eur J Med Chem, 2025).

Key:
[1] = system: K562; test: Cytotoxicity against human K562 cells assessed as inhibition of cell growth incubated for 72 hrs by MTS assay; assay type: functional, cell-based; conditions: K562, 72 h
Outline: (§1)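 MTS assay on eight human cancer lines and two non-tumour fibroblast lines. IC50 is the concentration that inhibits cell growth by 50 %. SD typically up to 15 % of the mean.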

[2] = Cytotoxicity against human MRC5 cells assessed as inhibition of cell growth incubated for 72 hrs by MTS assay; assay type: toxicity, cell-based; outline: as §1
[3] = system: U2OS; test: Cytotoxicity against human U2OS cells assessed as inhibition of cell growth incubated for 72 hrs by MTS assay; assay type: functional, cell-based; outline: as §1
[4] = system: HCT 116 TP53(-/-); test: Cytotoxicity against human HCT116-p53-null cells assessed as inhibition of cell growth incubated for 72 hrs by MTS assay; assay type: functional, cell-based; outline: as §1
[5] = system: CCRF-CEM; test: Cytotoxicity against human CCRF-CEM cells assessed as inhibition of cell growth incubated for 72 hrs by MTS assay; assay type: functional, cell-based; outline: as §1
[6] = Cytotoxicity against human BJ cells assessed as inhibition of cell growth incubated for 72 hrs by MTS assay; assay type: toxicity, cell-based; outline: as §1
[7] = system: CEM-DNR; test: Cytotoxicity against human CEM-DNR cells assessed as inhibition of cell growth incubated for 72 hrs by MTS assay; assay type: functional, cell-based; outline: as §1
[8] = system: A549; test: Cytotoxicity against human A549 cells assessed as inhibition of cell growth incubated for 72 hrs by MTS assay; assay type: functional, cell-based; conditions: A549, 72 h; outline: as §1
[9] = Cytotoxicity against human K562-Tax cells assessed as inhibition of cell growth incubated for 72 hrs by MTS assay; assay type: functional, cell-based; outline: as §1
[10] = system: HCT-116; test: Cytotoxicity against human HCT-116 cells assessed as inhibition of cell growth incubated for 72 hrs by MTS assay; assay type: functional, cell-based; conditions: HCT-116, 72 h; outline: as §1

Row | Structure (SMILES) | IC50 [1] [µM] | IC50 at 72 h [2] [µM] | IC50 [3] [µM] | IC50 [4] [µM] | IC50 [5] [µM] | IC50 at 72 h [6] [µM] | IC50 [7] [µM] | IC50 [8] [µM] | IC50 [9] [µM] | IC50 [10] [µM]
1 | CC(=O)O[C@H]1CC[C@]2(C)[C@H]3CC[C@@H]4[C@H]5[C@H](c6ccc7c(c6)C(=O)N(c6cc[nH]n6)C7=O)CC[C@]5(C(=O)O)CC[C@@]4(C)[C@]3(C)CC[C@H]2C1(C)C | 29.4 | 28.3 | 26.2 | 30.1 | 18.7 | 30 | 25.4 | 27.1 | 21.1 | 24
2 | COc1ccc(N2C(=O)c3cc([C@@H]4CC[C@]5(C(=O)O)CC[C@]6(C)[C@H](CC[C@@H]7[C@@]8(C)CC[C@H](O)C(C)(C)[C@@H]8CC[C@]76C)[C@@H]45)cc(-c4ccccc4)c3C2=O)cc1 | > 50 | > 50 | > 50 | > 50 | 13.6 | > 50 | > 50 | > 50 | 27.9 | > 50
3 | COC(=O)c1ccc([C@@H]2CC[C@]3(CO)CC[C@]4(C)[C@H](CC[C@@H]5[C@@]6(C)CC[C@H](O)C(C)(C)[C@@H]6CC[C@]54C)[C@@H]23)cc1C(=O)OC | > 50 | > 50 | > 50 | > 50 | > 50 | > 50 | 19.7 | > 50 | 10.3 | > 50
4 | CC1(C)[C@@H](O)CC[C@]2(C)[C@H]3CC[C@@H]4[C@H]5[C@H](c6ccc7c(c6)C(=O)N(c6ccccc6)C7=O)CC[C@]5(C(=O)O)CC[C@@]4(C)[C@]3(C)CC[C@@H]12 | > 50 | 31 | 24.9 | 37.8 | 7.93 | > 50 | 19.9 | 34.2 | 14.3 | 31.1
5 | COc1ccc(N2C(=O)c3ccc([C@@H]4CC[C@]5(COC(C)=O)CC[C@]6(C)[C@H](CC[C@@H]7[C@@]8(C)CC[C@H](OC(C)=O)C(C)(C)[C@@H]8CC[C@]76C)[C@@H]45)cc3C2=O)cc1 | > 50 | > 50 | > 50 | > 50 | > 50 | > 50 | > 50 | > 50 | > 50 | > 50
6 | CC(=O)O[C@H]1CC[C@]2(C)[C@H]3CC[C@@H]4[C@H]5[C@H](c6ccc7c(c6)C(=O)NC7=O)CC[C@]5(CO)CC[C@@]4(C)[C@]3(C)CC[C@H]2C1(C)C | 36 | 28.5 | 34.5 | 21.8 | 14 | > 50 | 9.21 | > 50 | 7.43 | 19.7
7 | CC1(C)[C@@H](O)CC[C@]2(C)[C@H]3CC[C@@H]4[C@H]5[C@H](c6ccc7c(c6)C(=O)NC7=O)CC[C@]5(C(=O)O)CC[C@@]4(C)[C@]3(C)CC[C@@H]12 | 35.3 | > 50 | 38.5 | 34.9 | 26.3 | > 50 | 20.7 | 26.6 | 17.3 | 31.1
8 | COC(=O)c1cc([C@@H]2CC[C@]3(CO)CC[C@]4(C)[C@H](CC[C@@H]5[C@@]6(C)CC[C@H](O)C(C)(C)[C@@H]6CC[C@]54C)[C@@H]23)cc(-c2ccccc2)c1C(=O)OC | > 50 | > 50 | > 50 | > 50 | > 50 | > 50 | > 50 | > 50 | > 50 | > 50
9 | CC(=O)OC[C@]12CC[C@@H](c3ccc4c(c3)C(=O)NC4=O)[C@@H]1[C@H]1CC[C@@H]3[C@@]4(C)CC[C@H](OC(C)=O)C(C)(C)[C@@H]4CC[C@@]3(C)[C@]1(C)CC2 | > 50 | > 50 | > 50 | > 50 | > 50 | > 50 | > 50 | > 50 | > 50 | > 50
10 | CC(=O)OC[C@]12CC[C@@H](c3cc4c(c(-c5ccccc5)c3)C(=O)NC4=O)[C@@H]1[C@H]1CC[C@@H]3[C@@]4(C)CC[C@H](OC(C)=O)C(C)(C)[C@@H]4CC[C@@]3(C)[C@]1(C)CC2 | > 50 | > 50 | > 50 | > 50 | > 50 | > 50 | > 50 | > 50 | > 50 | > 50
